Hits are enriched below; roughly 1.2% of the tested compounds scored in any of these assays.
SR-BI DiI inh = inhibitors of SR-BI mediated HDL lipid uptake, primary screen, ldlA[mSR-BI] cells, fluorescence, single point; Scavenger receptor class B member 1 (Mus musculus), Q61009; ldlA[mSR-BI] CHO cells, DiI-HDL uptake fluorescence, 3 h; inhibition, % at 12.5 µM; hit rate 0.96% among 320,000;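 active = mean replicate inhibition of at least 70% and a set share of replicates each scoring 70 or more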
Target sequence (Q61009 whole entry, looked up): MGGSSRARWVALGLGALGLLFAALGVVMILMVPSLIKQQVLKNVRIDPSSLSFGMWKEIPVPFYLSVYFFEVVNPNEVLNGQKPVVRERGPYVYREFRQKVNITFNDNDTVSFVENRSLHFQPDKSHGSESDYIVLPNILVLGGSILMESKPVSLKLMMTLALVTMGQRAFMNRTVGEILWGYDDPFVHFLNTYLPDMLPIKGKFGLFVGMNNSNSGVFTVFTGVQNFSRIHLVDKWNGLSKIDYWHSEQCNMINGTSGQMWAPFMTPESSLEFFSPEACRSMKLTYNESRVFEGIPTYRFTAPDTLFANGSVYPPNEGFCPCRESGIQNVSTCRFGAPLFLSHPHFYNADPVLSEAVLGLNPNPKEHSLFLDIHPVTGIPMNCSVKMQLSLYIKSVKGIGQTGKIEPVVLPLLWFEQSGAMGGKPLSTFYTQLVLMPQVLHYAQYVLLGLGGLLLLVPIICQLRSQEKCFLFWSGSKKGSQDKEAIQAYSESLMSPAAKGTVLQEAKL
SR-BI uptake up = activators of SR-BI mediated DiI-HDL uptake, primary screen, ldlA[mSR-BI] CHO cells, DiI fluorescence | 3 h; 100 = double the neutral-control signal | activation, % at 12.5 µM | hit rate 0.096% among 320,000 | AID 504775, 2011;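 active = mean replicate activation of at least 60% and every replicate at or above 60%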
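system = CHO ldlA[mSR-BI] cells, LDL receptor-null, SR-BI overexpressing | medium = Ham's F12 with 0.5% BSA, HEPES 25 mM, pH 7.4 | probe or stimulus = DiI-HDL 10 µg/mL | compound dosing = single-point compound dose | incubation = compound exposure 3 h, 37 °C | technique = DiI fluorescence, bottom read | read-out = cell-associated DiI fluorescence as measure of HDL uptake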
Efflux pump mplx = inhibitors of Candida efflux pumps in yeast, primary screen, S. cerevisiae, Nile Red, multiplex. S. cerevisiae Candida pump triplex. inhibition, % at 10 µM. hit rate 0.44% among 330,000;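 active = plate passing quality check with inhibition over a set limit, or well fluorescence over plate mean plus 4 SD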;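 note: Nile Red retained in pooled yeast measured as flow cytometry median fluorescence; higher means more Nile Red kept so more efflux inhibition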
FN deposition inh = inhibitors of fibronectin matrix deposition, primary screen, AH1F cells, Alexa488-fibronectin fluorescence, plate reader; AH1F fibroblasts, overnight; inhibition, % at 12.6 µM; hit rate 0.086% among 350,000; AID 743247, 2014;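 active = mean inhibition across replicates of 30% or more, regardless of how many single replicates reach that level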
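Test system: AH1F fibroblast monolayer depositing Alexa488-labelled fibronectin into matrix. Input: 10000 cells per well. Technique: fluorescence, ex 485 nm, em 525 nm. Buffer or medium: DMEM plus 2% serum, read in PBS. Timing: 1 h cell adhesion before compound, then overnight fibronectin incubation. Compound: single dose, pinned. Read-out basis: inhibition from reduced deposited-fibronectin fluorescence.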
CaV13 FRET inh = Disruptors of the CACNA1D IQ motif to Ca2+-dependent inactivation inhibitor domain association, primary screening, Förster resonance energy transfer in intact living …. HEK cells, CFP/YFP FRET ICDI-IQ, plate reader, 10 min; percent FRET-ratio fall versus neutral wells. inhibition, % at 12.3 µM. hit rate 0.098% among 340,000;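 active = mean replicate inhibition of at least 30% and at least 1% of replicates passing that level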
Of the large screens only hits and unclear results are named; the others gave an inactive call.

COc1cc(/C=C/C(=O)Nc2cccc(S(=O)(=O)N3CCOCC3)c2)ccc1OCC#N	SR-BI DiI inh 78
COC(=O)c1cc2c(ccn2-c2ccc(F)cc2)n1Cc1ccc(OC)cc1	none
COc1ccc(C)cc1NC(=O)c1ccc(OCc2c(C)noc2C)cc1	SR-BI DiI inh 71
O=C(c1cn(-c2ccccc2)nc1-c1ccc(F)cc1)N1CCOCC1	none
COc1cccc(C(=O)NC(=S)Nc2ccc(N3CCCC3)cc2)c1	none (no result: FN deposition inh, CaV13 FRET inh)
COc1ccc(-c2cccc(C(=O)Nc3ccccc3C)c2)cc1	none
Cc1cc(-c2ccccc2)nc(N/N=C/c2ccccc2)n1	SR-BI DiI inh 72
CCOC(=O)c1c(C)n(OCc2ccccc2)c2ccc3c(no[n+]3[O-])c12	SR-BI DiI inh 86
COc1ccc(C)cc1NC(=O)c1cccc(-c2ccc(OC(C)=O)cc2)c1	SR-BI DiI inh 77
CCOc1cc(/C=C2/NC(=S)NC2=O)ccc1OCc1ccc([N+](=O)[O-])cc1	SR-BI DiI inh 73 (no result: FN deposition inh, CaV13 FRET inh)
Cc1ccc(-c2cnn(-c3cccc(C(F)(F)F)c3)c2N)cc1	none
Nc1c2ccccc2nc2ccccc12	CaV13 FRET inh 40
COc1cc(C(=O)NCCOc2ccc(Cl)cc2)ccc1OCc1c(C)noc1C	SR-BI DiI inh 84
CCOc1cccc(C(=O)Nc2ccc(N3CCCC3)cc2)c1	SR-BI DiI inh 75
CC(=O)N1[C@H](CO)[C@H](c2ccc(C3=CCCC3)cc2)[C@@H]1CNC(=O)CN(C)C	none (no result: SR-BI DiI inh, SR-BI uptake up, Efflux pump mplx, CaV13 FRET inh)
Cc1ccc2c(c1)[C@H]1[C@H](CO2)[C@H](c2ccccc2)[C@]2(C)C(=O)Nc3ccc(Cl)cc3C(=O)N12	none
CCOc1ccc(C(=O)Nc2ccc(N3CCCC3)cc2)cc1	SR-BI DiI inh 77 (no result: FN deposition inh, CaV13 FRET inh)
CC(=O)Nc1nc(-c2ccc3c(c2)CCN3C(=O)C2CC2)c(C)s1	SR-BI DiI inh 95
O=C(Cn1c(=O)oc2cc(S(=O)(=O)N3CCCCC3)ccc21)N1CCc2ccccc21	none
CCc1ccc(/C(C)=N/Nc2cc(Cl)nc(C)n2)cc1	SR-BI DiI inh 79 (no result: FN deposition inh)
CCNS(=O)(=O)c1ccc(OC)c(C)c1	none
CN=C1SC(CC(=O)Nc2ccccc2F)C(=O)N1/N=C/c1ccc(O)c(OC)c1 (configuration not stated)	SR-BI DiI inh 74
C[C@@H]1CN([C@H](C)CO)C(=O)CCCn2nncc2CO[C@@H]1CN(C)Cc1ccncc1	none (no result: SR-BI DiI inh, SR-BI uptake up, Efflux pump mplx, CaV13 FRET inh)
CCn1c(C(=O)OC)cc2c1ccn2-c1ccc(F)cc1	SR-BI DiI inh 78
COc1ccc(NC(=O)Nc2ccc3c(c2)C(=O)N([C@@H](C)CO)C[C@H](C)[C@H](CN(C)S(=O)(=O)c2ccc(Cl)cc2)OCCCC[C@@H](C)O3)cc1	none (no result: SR-BI DiI inh, SR-BI uptake up, Efflux pump mplx, CaV13 FRET inh)
COC(=O)C1=CN(C)C=C(C(=O)OC)C1c1ccccc1Cl	CaV13 FRET inh 36 (no result: FN deposition inh)
CN(C)CC(=O)Nc1ccc2c(c1)[C@@H]1C[C@H](CC(=O)NCc3ccc4c(c3)OCO4)O[C@@H](CO)[C@@H]1O2	none (no result: SR-BI DiI inh, SR-BI uptake up, Efflux pump mplx, CaV13 FRET inh)
O=C(C[C@H]1C[C@@H]2c3cc(NC(=O)Nc4ccccc4)ccc3O[C@@H]2[C@H](CO)O1)NCC(F)(F)F	none (no result: SR-BI DiI inh, SR-BI uptake up, Efflux pump mplx, CaV13 FRET inh)
Cc1ccc(NC(=O)c2ccc(OCc3c(C)noc3C)cc2)cc1C	SR-BI DiI inh 89
COc1ccc(C(=O)Nc2sc(C)c(-c3ccccc3)c2C#N)cc1OC	SR-BI DiI inh 85
COc1ccccc1/C=C/C(=O)Nc1cccc(S(=O)(=O)N2CCOCC2)c1	SR-BI DiI inh 85
CC1CC[C@@]2(OC1)O[C@H]1CC3[C@@H]4C[C@@H](O)[C@@]5(O)C[C@@H](O)[C@H](O)C[C@]5(C)[C@H]4CC[C@]3(C)[C@H]1[C@@H]2C (some centres not stated)	SR-BI uptake up 69
CCOC(=O)C1CCN(C(=O)Nc2ccc(Cl)cc2Cl)CC1	SR-BI DiI inh 80

High-throughput results (PubChem BioAssay)
